From PubChem
A selection: hits, their analogues and other compounds. The true share with any hit is near 4.1%.
MPTP inh – blocks calcium-induced mitochondrial swelling. isolated mouse mitochondria, Ca2+ swelling absorbance, 30 min. inhibition, % at 10 µM. hit rate 1.4% among 360,000. AID 602449;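 active = inhibition of 50% or more, scaled per plate between neutral and stimulator controls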;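 also: 0% = DMSO wells given calcium and 100% = 1 mM EGTA wells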
MC4R antag cAMP – blocks human MC4R cAMP signaling | P32245 | MC4R-expressing cells, MTII-stimulated cAMP, LANCE TR-FRET | inhibition, % at 6.5 µM | hit rate 0.48% among 360,000 | AID 540295;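 active = inhibition above its plate's cutoff, the mean of tested wells on that plate plus 3 SD, cut at about 29% in these data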;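 also: 0% = Melanotan II alone and 100% = Melanotan II plus saturating MCL0020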
Target sequence (P32245 whole entry, looked up): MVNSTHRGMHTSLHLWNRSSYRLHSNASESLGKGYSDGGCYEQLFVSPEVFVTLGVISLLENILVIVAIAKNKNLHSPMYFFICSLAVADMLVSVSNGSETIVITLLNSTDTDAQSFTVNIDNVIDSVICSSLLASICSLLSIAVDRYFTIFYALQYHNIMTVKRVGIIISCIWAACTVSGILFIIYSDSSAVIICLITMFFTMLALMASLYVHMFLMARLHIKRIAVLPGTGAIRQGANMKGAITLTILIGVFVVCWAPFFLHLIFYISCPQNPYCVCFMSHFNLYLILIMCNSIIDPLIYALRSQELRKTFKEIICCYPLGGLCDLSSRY
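System: U2OS-MC4R stable cell line; Technique: Eu-cAMP/anti-cAMP TR-FRET, emission 671 nm; Repeats: single well per compound; Also added: Melanotan II; Dosing: one concentration, 6.5 µM nominal; Schedule: 30-min compound, 1-h challenge, 1-h detection, room temperature.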
SMARCA2 act – SMARCA2 function activation, primary screen; MG213 cells, MMTV-luciferase reporter, dexamethasone, overnight; activation, % at 9.1 µM; hit rate 1% among 370,000; AID 652017; in the data active = activation above about 7.8%;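 also: 0% = vehicle wells and 100% = reference activator wells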
MC4R barr agon – activates human MC4R beta-arrestin recruitment. P32245. U2OS MC4R beta-arrestin complementation, luminescence; percent of melanotan II response, DMSO zero. activation, % at 8.9 µM. hit rate 0.98% among 360,000;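 active = activation above a per-plate cutoff, the mean activation of sample wells on that plate plus 3 SD, cut at about 8% in these data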
ATG4B inhibitor – inhibitors of human ATG4B cysteine protease; Q9Y4P1; ATG4B cleavage of LC3-PLA2, NBD-HPC fluorescence, 1 h; inhibition, % at 8.33 µM; hit rate 0.51% among 340,000; AID 504462; in the data active = inhibition above about 40%
Target sequence (Q9Y4P1 whole entry, looked up): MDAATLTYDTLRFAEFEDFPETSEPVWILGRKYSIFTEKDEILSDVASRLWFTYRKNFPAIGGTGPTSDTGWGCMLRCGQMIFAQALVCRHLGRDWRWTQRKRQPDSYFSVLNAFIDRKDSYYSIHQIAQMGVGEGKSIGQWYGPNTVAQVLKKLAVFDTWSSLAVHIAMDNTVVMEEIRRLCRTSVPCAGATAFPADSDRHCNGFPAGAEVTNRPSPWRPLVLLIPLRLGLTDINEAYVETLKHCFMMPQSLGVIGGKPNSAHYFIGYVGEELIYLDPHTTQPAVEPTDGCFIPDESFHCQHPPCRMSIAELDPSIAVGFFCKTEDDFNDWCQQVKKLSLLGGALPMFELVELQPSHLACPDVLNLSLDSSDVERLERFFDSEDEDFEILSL
MC4R barr ag – human MC4R beta-arrestin agonism confirmation. U2OS MC4R beta-arrestin recruitment, luminescence; scaled DMSO 0%, Melanotan II 100%. hit rate 31% among 2,400. shares compounds with MC4R barr agon. activation, % at 8.9 µM;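 active = mean activation across replicates above the hit cutoff set in the earlier primary screen, cut at about 8% in these data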
MOR-DOR barr ag – activates mu-delta opioid heterodimer, MC4R agonist counter-screen; shares compounds with MC4R barr agon; U2OS PathHunter beta-arrestin, beta-gal luminescence; percent of deltorphin B response, DMSO zero; activation, % at 9.2 µM; hit rate 5.8% among 2,400; AID 602194;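 active = mean activation across replicates exceeds the hit threshold derived in the earlier primary screen, cut at about 18% in these data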;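 also: 100% = deltorphin B at 0.9 µM final and 0% = DMSO alone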
* hit, by the source's call; . = not tested or not shown.

SMILES | MPTP inh | MC4R antag cAMP | SMARCA2 act | MC4R barr agon | ATG4B inhibitor | MC4R barr ag | MOR-DOR barr ag
COc1ccc(-n2c(SCc3ccc([N+](=O)[O-])cc3)nnc2-c2ccco2)cc1 | . | . | -4.8 | . | . | . | .
O=C(O)CCCN1C(=O)/C(=C/c2cn(-c3ccccc3)nc2-c2cccs2)SC1=S | 21.1 | 19.4 | -2.9 | 9.9* | 4.6 | 6.1 | 1.0
CC(=O)CC[C@H]1CC[C@]2(CCCN(C(=O)C3CCCCC3)C2)O1 | . | . | -0.1 | . | . | . | .
COc1ccc(OC)c(NC(=S)NC(=O)c2ccc(Br)o2)c1 | 0.9 | 11.8 | -0.2 | 10.6* | 6.3 | 3.1 | 19.2*
O=C(CCl)Nc1nc(-c2ccco2)c(-c2ccco2)s1 | 1.7 | 11.9 | 7.0 | 0.2 | 4.6 | . | .
CCN1CCCCC(NC(=O)c2cc(OC)c(OC)c(OC)c2)C1=O (stereo not given) | . | . | -4.0 | . | . | . | .
CCOc1ccc(N)c(SSc2cc(OCC)ccc2N)c1 | -0.8 | 5.2 | 2.4 | 10.8* | -11.8 | 1.8 | 7.9
CN(C)CC(=O)N[C@H]1C[C@@H]2O[C@@H](CO)CC[C@@H]2O[C@@H]1CCc1ccc(C2=CCCCC2)cc1 | . | . | -1.3 | . | . | . | .
Cc1ccc(C(=O)Oc2ccc(/C=C3\C(=N)N4N=C(N5CCOCC5)SC4=NC3=O)cc2)cc1 | 0.1 | 8.6 | 5.0 | -0.6 | -3.2 | . | .
CN1CCCCC(NC(=O)COCc2ccccc2)C1=O (stereo not given) | . | . | -1.3 | . | . | . | .
COc1ccc(-c2sc3ccccc3c2-c2ccc(OCCN(C)C)cc2)cc1 | -0.1 | 28.2 | 2.2 | 21.1* | 16.0 | 45.1* | 15.3
COc1ccc(CC(=O)Nc2ccc(N3CCOCC3)cc2)cc1OC | 5.1 | 6.0 | 1.2 | 9.6* | -1.6 | 9.6* | 10.5
O=C(CCc1nnc(CCCc2ccccc2)o1)NCCc1ccccc1 | 1.9 | 1.3 | 1.3 | -2.2 | -6.8 | . | .
CCCCCn1nnnc1C1(C)Cn2nccc2C(=O)N1Cc1ccco1 (stereo not given) | . | . | 0.5 | . | . | . | .
O=C(CSc1ccccc1F)NC(=O)c1ccc(Cl)cc1 | 1.9 | 4.3 | 0.8 | 10.3* | 1.2 | 5.2 | 2.3
COc1ccccc1CNCc1ccc(C)cc1 | 4.3 | 9.3 | 0.9 | 1.3 | 3.5 | . | .
C=CCN1[C@@H](Cc2ccccc2)COc2cccc(F)c2S1(=O)=O | . | . | -1.4 | . | . | . | .
Cc1ccnc(NS(=O)(=O)c2ccc(NC(=O)Cc3ccccc3)cc2)n1 | 0.0 | 3.5 | 0.1 | -1.8 | -4.0 | . | .
O=C(Nc1ccc(C(F)(F)F)cc1)OC1CCC12CCC(c1ccccc1)CC2 (stereo not given) | . | . | -2.2 | . | . | . | .
O=C(COC(=O)/C=C/c1cccc(C(F)(F)F)c1)NC(=O)NCc1ccco1 | -0.4 | -4.7 | -1.1 | 15.2* | 0.2 | 2.8 | 6.8
O=C(Nc1ccc2oc(-c3ccncc3)nc2c1)c1ccc2c(c1)OCCO2 | 0.2 | 7.8 | -0.3 | 22.9* | 0.1 | 11.6* | 2.5
COc1ccc(OCCn2cc(/C=C(\C#N)C(=O)NCc3ccco3)c3ccccc32)cc1 | 2.6 | -5.8 | -3.6 | 50.1* | 1.3 | 51.8* | 29.9*
Cc1ccc2c(c1)C1CS(=O)(=O)N(Cc3ccc(F)cc3)CN1C2 (stereo not given) | . | . | -0.8 | . | . | . | .
Cc1cc(NC(=O)c2cccc(COc3ccc(Br)cc3)c2)no1 | 0.3 | -7.3 | 5.1 | 11.8* | -4.3 | 12.0* | 4.5
CCOc1ccc2oc(C(=O)OCC(=O)NCc3ccc(OC)cc3)c(C)c2c1 | 0.4 | -2.8 | -1.5 | 29.7* | -46.4 | 1.2 | 7.0
SMILES | MPTP inh | MC4R antag cAMP | SMARCA2 act | MC4R barr agon | ATG4B inhibitor | MC4R barr ag | MOR-DOR barr ag
COc1ccc(-c2cccc3c4c([nH]c23)[C@@H]2C[C@H]3[C@@H](C(=O)N2CC4)[C@H](C)ON3C)cc1 | . | . | -4.5 | . | . | . | .
COc1cccc(-c2cnc3c(NC(C)=O)cc(-c4ccc(S(C)(=O)=O)cc4)cn23)c1 | -0.3 | 11.1 | -3.4 | 10.7* | . | 14.2* | 2.0
CCc1ccc(CCNC(=O)OC2CC3CC2[C@H]2CCCCN2C3)cc1 (stereo not given in full) | . | . | -3.4 | . | . | . | .
COc1ccc2oc(C(=O)OCC(=O)Nc3ccccc3OC)c(C)c2c1 | -2.3 | -5.6 | . | 13.8* | -6.1 | 4.4 | 3.7
CN1CCC(NC(=O)Nc2cccc(C(F)(F)F)c2)CC1 | 3.3 | -1.0 | -0.1 | -0.4 | -2.0 | . | .
CC1CCC(C(C)C)C(OC(=O)C[n+]2cc(-c3ccc(Cl)cc3)n3c2CCC3)C1 (stereo not given) | 31.8 | 14.4 | -3.2 | 17.4* | 9.6 | 4.1 | 4.2
Cc1sc2ncnc(SCC(=O)c3cccs3)c2c1C | 11.1 | -0.9 | 3.5 | 42.5* | 15.3 | 4.3 | 6.2
CCN(CC)C(=O)CC[C@@H]1CC[C@]2(CCCN(C(=O)c3cccnc3)C2)O1 | . | . | -2.4 | . | . | . | .
COc1ccc(C(NC(=O)C2CCN(CCOc3ccc(Cl)cc3Cl)CC2)c2ccccc2C)cn1 (stereo not given) | 5.3 | 2.8 | 1.9 | 52.9* | . | 34.8* | 13.2
Cc1ccc(C)c(OCCn2cc(/C=C(\C#N)C(=O)NCc3ccco3)c3ccccc32)c1 | 1.5 | 19.5 | -4.0 | 11.4* | 13.8 | 12.2* | 9.1
Clc1ccc(-c2csc(N/N=C\c3cccnc3)n2)cc1 | 17.2 | 17.2 | -5.1 | 11.3* | 0.3 | -0.3 | 5.4
Cc1ccc(C)c(NC(=O)CN(C)C(=O)C2=NNC(=O)CC2)c1 | 1.4 | 12.3 | -0.1 | -2.9 | -18.1 | . | .
O=C(C[n+]1cc(-c2ccc(Cl)cc2)n2c1CCC2)N1c2ccccc2Sc2ccccc21 | 4.6 | 1.2 | -2.1 | -1.6 | 1.0 | . | .
CC(=O)Nc1cccc(NC(=O)Nc2cccc(F)c2)c1 | 6.4 | 21.7 | 3.0 | 1.8 | -10.4 | . | .
CCC(=O)NC1=C(NC(C)c2ccccc2)C(=O)c2ccccc2C1=O (stereo not given) | -0.8 | 3.5 | 0.5 | -0.4 | -8.7 | . | .
CC(C)(C)C(=O)OC12CCCN(C1)/C(=C/c1ccc(C#N)cc1)C2 (stereo not given) | . | . | -1.7 | . | . | . | .
Cc1sc2ncnc(N3CCC(C(=O)NNC(=O)COc4ccc(Cl)cc4)CC3)c2c1C | 0.4 | 7.6 | -2.7 | -4.0 | -7.3 | . | .
Nc1nc2c(ncn2[C@@H]2O[C@H](C(=O)N[C@@H](Cc3ccccc3)C(=O)NCC3CCCCC3)[C@@H](O)[C@H]2O)c(=O)[nH]1 | . | . | 5.4 | . | . | . | .
CCCCCn1c(SCC(=O)OCC)nc2cc(C(=O)NCc3ccco3)ccc2c1=O | 1.5 | 11.6 | 2.7 | 12.7* | -2.7 | 2.4 | 30.6*
CCOc1cc(NC(=S)NCC2CCCO2)c(OCC)cc1NC(=O)c1ccc(OC)cc1 (stereo not given) | 1.3 | 6.7 | 1.2 | -0.9 | -8.9 | . | .
O=C1COc2ccc(S(=O)(=O)N3CCN(c4cccc(Cl)c4)CC3)cc2N1 | 1.2 | -1.1 | -1.8 | 9.6* | -6.6 | 3.6 | 9.5
CC(C)CC(N)c1csc(Nc2ccc(C(F)(F)F)cn2)n1 (stereo not given) | 3.4 | -1.0 | -5.3 | 10.0* | . | 25.8* | 13.1
